Reference: ChEMBL document CHEMBL1955795, “Efficient synthesis and biological evaluation of proximicins A, B and C” (Bioorg Med Chem, 2012)
In brackets after ≈: the same amount, converted by molar mass. Activity calls are given as the source filed them. The rule behind the calls is not given here.

Assays:
Staphylococcus aureus [1] = assay: Antimicrobial activity against Staphylococcus aureus […] after 24 hrs by MTT assay; type: functional
In short: (§1)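 Broth microdilution MIC in cation-adjusted Mueller-Hinton broth adjusted to 20 mg/L Ca²⁺ and 10 mg/L Mg²⁺. Strains grown on nutrient agar 24 h at 37 °C before testing. Inoculum of 5 × 10⁵ cfu prepared in normal saline against a 0.5 McFarland standard, added to wells and incubated at 37 °C. MTT (5 mg/mL methanolic solution) added for 20 min. Yellow-to-dark-blue colour change indicated growth. MIC = lowest concentration with no growth.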

Staphylococcus aureus [2] = assay: Antimicrobial activity against epidemic methicillin-resistant Staphylococcus aureus 16 after 24 hrs by MTT assay; type: functional; details: Staphylococcus aureus, 16, 24 h; in short: as §1
Staphylococcus aureus [3] = assay: Antimicrobial activity against Staphylococcus aureus SA 1199B over-expressing NorA MDR efflux pump after 24 hrs by MTT assay; type: functional; in short: as §1
Jurkat [4] = assay: Induction of apoptosis in human Jurkat 16 cells assessed as DNA fragments release from apoptotic nuclei at 20 ug/ml after 24 hrs by propidium iodide based flow cytometry analysis; type: functional, cell-based
In short: (§2)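 Cells grown in RPMI with 10% FCS and penicillin/streptomycin at 37 °C, 5% CO2. Treated 24 h at 20 µg/mL. Apoptotic DNA fragmentation measured as propidium iodide fluorescence by flow cytometry, reported as percentage of degraded DNA.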

L1236 [5] = assay: Induction of apoptosis in human L1236 cells assessed as DNA fragments release from apoptotic nuclei at 20 ug/ml after 24 hrs by propidium iodide based flow cytometry analysis; type: functional, cell-based; in short: as §2
Jurkat [6] = assay: Induction of apoptosis in human Jurkat 16 cells assessed as DNA fragments release from apoptotic nuclei after 48 hrs by propidium iodide based flow cytometry analysis; type: functional, cell-based
In short: (§3)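 Cells grown in RPMI with 10% FCS and penicillin/streptomycin at 37 °C, 5% CO2. Plated in duplicate and treated 48 h with increasing concentrations. DNA released from apoptotic nuclei stained with propidium iodide. Percentage DNA fragmentation quantified by flow cytometry.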

Staphylococcus aureus [7] = assay: Antimicrobial activity against epidemic methicillin-resistant Staphylococcus aureus 15 after 24 hrs by MTT assay; type: functional; details: Staphylococcus aureus, 15, 24 h; in short: as §1
Enterococcus faecalis = assay: Antimicrobial activity against Enterococcus faecalis NCTC 12697 after 24 hrs by MTT assay; type: functional; details: NCTC 12697, 24 h
In short: (§4)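 Broth microdilution MIC in cation-adjusted Mueller-Hinton broth supplemented to 20 mg/L Ca2+ and 10 mg/L Mg2+. Strains grown on nutrient agar 24 h at 37 °C. Inoculum of 5 × 10⁵ cfu set in normal saline against a 0.5 McFarland standard. Plates incubated at 37 °C, then MTT (5 mg/mL methanolic, 20 µL) added for 20 min. MIC taken as the lowest concentration with no yellow-to-blue colour change.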

Escherichia coli = assay: Antimicrobial activity against Escherichia coli NCTC 10418 after 24 hrs by MTT assay; type: functional; details: NCTC 10418, 24 h; in short: as §4
Jurkat [8] = assay: Induction of apoptosis in human Jurkat 16 cells assessed as DNA fragments release from apoptotic nuclei at 50 ug/ml after 48 hrs by propidium iodide based flow cytometry analysis; type: functional, cell-based; in short: as §3
L1236 [9] = assay: Induction of apoptosis in human L1236 cells assessed as DNA fragments release from apoptotic nuclei at 50 ug/ml after 48 hrs by propidium iodide based flow cytometry analysis; type: functional, cell-based; in short: as §3
[10] = Cytotoxicity against human U87MG cells after 48 hrs by MTT assay; type: functional, cell-based, U-87MG ATCC; details: U-87 MG
In short: (§5)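 U-87 MG cells in MEM and MDA-MB-231 cells in DMEM, each with 10% FBS, L-glutamine, non-essential amino acids and sodium pyruvate, kept at 5% CO2. Log-phase cells exposed to increasing drug concentrations for 24 h, then grown in fresh medium for a further 48 h. MTT added for 4 h, formazan dissolved in DMSO, absorbance read. Viability normalised to untreated wells after subtracting Triton-treated wells. IC50 derived.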

MDA-MB-231 = assay: Cytotoxicity against human MDA-MB-231 cells after 48 hrs by MTT assay; type: functional, cell-based; details: MDA-MB-231, 48 h; in short: as §5

Compound	MIC (Staphylococcus aureus [1])	MIC (Staphylococcus aureus [2])	MIC (Staphylococcus aureus [3])	Activity (Jurkat [4])	Activity (L1236 [5])	Activity (Jurkat [6])	MIC (Staphylococcus aureus [7])	MIC (Enterococcus faecalis)	MIC (Escherichia coli)	Activity (Jurkat [8])	Activity (L1236 [9])	IC50 [10]	IC50 (MDA-MB-231)
Cn1cc(NC(=O)c2cc(NC(=O)CNC(=N)N)cn2C)cc1C(=O)NCCC(=N)N [NETROPSIN]	64 µg/mL (≈ 149 µM)	128 µg/mL (≈ 297 µM)	16 µg/mL (≈ 37.2 µM)										
COC(=O)Nc1coc(C(=O)Nc2coc(C(=O)NCCc3ccc(O)cc3)c2)c1 [PROXIMICIN B]	8 µg/mL (≈ 19.4 µM)	8 µg/mL (≈ 19.4 µM)	4 µg/mL (≈ 9.68 µM)	Active	Active	Dose-dependent effect	8 µg/mL (≈ 19.4 µM)	4 µg/mL (≈ 9.68 µM)	> 128 µg/mL				
COC(=O)Nc1coc(C(=O)Nc2coc(C(=O)NCCc3c[nH]c4ccccc34)c2)c1 [PROXIMICIN C]	> 256 µg/mL	> 256 µg/mL	> 256 µg/mL				> 128 µg/mL	> 128 µg/mL	> 128 µg/mL	Active	inactive	12.7 µg/mL (≈ 29.1 µM)	11.4 µg/mL (≈ 26.1 µM)
CN(C)[C@@H]1C(O)=C(C(N)=O)C(=O)[C@@]2(O)C(O)=C3C(=O)c4c(O)cccc4[C@@](C)(O)[C@H]3C[C@@H]12 [TETRACYCLINE]	0.5 µg/mL (≈ 1.13 µM)	0.5 µg/mL (≈ 1.13 µM)	0.25 µg/mL (≈ 0.563 µM)				0.12 µg/mL (≈ 0.27 µM)	4 µg/mL (≈ 9 µM)	0.12 µg/mL (≈ 0.27 µM)				
